Sampled rows, rich in hits. Any-hit rate of the full collection: about 2.8%.
PAFAH1B3 FP inh – PAFAH1B3 enzyme inhibitors, primary screen, biochemical, fluorescence polarization, human; Platelet-activating factor acetylhydrolase IB subunit alpha1 (Homo sapiens), Q15102; recombinant PAFAH1B3, FP-rhodamine probe; inhibition, % at 3.39 µM; 0.28% of 340,000 active;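 active = inhibition above the screen-wide average of all tested compounds plus 3 SD, cut at about 25% in these data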;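 note: 0% = enzyme with DMSO only and 100% = wells lacking PAFAH1B3 protein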
pPAFAH inh – pPAFAH enzyme inhibitors, primary screen, biochemical, fluorescence polarization, human; inhibition, % at 3.39 µM; recombinant pPAFAH, FP-rhodamine probe fluorescence polarization; AID 463082, 2010; 1.5% of 330,000 active; Platelet-activating factor acetylhydrolase (Homo sapiens), Q13093;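 active = inhibition above the mean inhibition across the screen plus 3 SD, cut at about 25% in these data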;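 note: inhibitors block binding of the rhodamine activity-based probe so polarization drops; 0% = enzyme with DMSO and 100% = wells lacking pPAFAH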
Target sequence (Q13093 whole entry, looked up): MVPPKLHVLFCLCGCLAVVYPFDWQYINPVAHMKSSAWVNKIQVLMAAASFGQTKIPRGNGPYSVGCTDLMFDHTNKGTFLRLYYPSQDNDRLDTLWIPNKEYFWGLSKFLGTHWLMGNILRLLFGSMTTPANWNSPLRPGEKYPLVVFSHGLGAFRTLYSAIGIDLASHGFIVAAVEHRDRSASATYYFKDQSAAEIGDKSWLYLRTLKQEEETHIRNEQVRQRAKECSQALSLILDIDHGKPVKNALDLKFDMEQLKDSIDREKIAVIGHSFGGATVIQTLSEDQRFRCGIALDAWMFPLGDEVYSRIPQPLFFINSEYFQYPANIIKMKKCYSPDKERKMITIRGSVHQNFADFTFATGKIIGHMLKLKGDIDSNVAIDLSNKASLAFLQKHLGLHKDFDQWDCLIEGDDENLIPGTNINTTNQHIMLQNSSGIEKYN
PAFAH1B2 inh – PAFAH1B2 enzyme inhibitors, primary screen, biochemical, fluorescence polarization, human; inhibition, % at 3.39 µM; 1.2% of 340,000 active; recombinant PAFAH1B2, FP-rhodamine activity probe;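 active = inhibition above the mean of all tested compounds plus 3 SD, cut at about 24% in these data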;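 note: 0% = enzyme with DMSO and 100% = wells lacking PAFAH1B2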
ASAP1 GAP inh – inhibitors of human ASAP1 ArfGAP activity, primary screen, biochemical, fluorescence polarization. Arf-GAP with SH3 domain, ANK repeat and PH domain-containing protein 1 (Homo sapiens), …. ASAP1-stimulated ARF1 GTP hydrolysis, GDP FP detection. inhibition, % at 16.5 µM. 0.19% of 360,000 active; in the data active = inhibition above about 25%;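 note: 0% = vehicle with enzyme and substrate and 100% = no enzyme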
ARFGAP1 inhibitor – inhibitors of rat ARFGAP1 GAP activity, primary screen, biochemical, fluorescence polarization, GDP tracer; Arfgap1-stimulated ARF1 GTP hydrolysis, GDP FP detection; inhibition, % at 16.5 µM; 0.26% of 360,000 active;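 active = inhibition above a per-plate limit, mean inhibition of low control wells plus 3 SD, cut at about 25% in these data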;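 note: 0% = DMSO wells with enzyme and 100% = wells lacking Arfgap1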
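System: truncated rat Arfgap1 GAP domain / Benchmarks: high control wells lacking Arfgap1, low control full reaction with DMSO / Times: compound-enzyme preincubation 20 min, reaction 120 min, detection 60 min, 25 °C / Repeats: one replicate per compound / Also added: human ARF1(Δ1-17)-GTP substrate / Measured by: Tracer-displacement fluorescence polarization with EDTA stop, 620/688 nm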
PAFAH2 FP inh – PAFAH2 enzyme inhibitors, primary screen, biochemical, fluorescence polarization, human; recombinant PAFAH2, FP-rhodamine activity probe; inhibition, % at 3.39 µM; 0.99% of 340,000 active; AID 492956, 2010;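 active = inhibition above the mean over all tested compounds plus 3 SD, cut at about 30% in these data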;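 note: inhibitors block probe labeling of enzyme so polarization drops; 0% = enzyme with DMSO and 100% = wells lacking PAFAH2 protein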
An asterisk follows results filed as active.

Screening O=C(O)c1ccc(N=Nc2c(O)[nH]c3ccc(Br)cc23)cc1 returned PAFAH1B3 FP inh 16, pPAFAH inh 4, PAFAH1B2 inh 33*, ASAP1 GAP inh 13, ARFGAP1 inhibitor 2 and PAFAH2 FP inh 0.
Screening CC(C)(C)c1ccc(/C=C/C(=O)N2CCN(c3ncccn3)CC2)cc1 returned PAFAH1B3 FP inh 12, pPAFAH inh 32*, PAFAH1B2 inh 6, ASAP1 GAP inh -14, ARFGAP1 inhibitor 3 and PAFAH2 FP inh 4.
Screening O=C1NC[C@H](c2ccccc2)OC(=O)[C@H](Cc2ccc(F)cc2)C/C=C\C[C@@H]1CC(=O)N(CCO)Cc1ccccc1 returned PAFAH1B3 FP inh 7, pPAFAH inh 2, PAFAH1B2 inh -4, ASAP1 GAP inh -6, ARFGAP1 inhibitor -4 and PAFAH2 FP inh -3.
For Fc1ccccc1NC(=S)N1CCN(Cc2ccccc2)CC1 the results were PAFAH1B3 FP inh 4, pPAFAH inh 32*, PAFAH1B2 inh 0, ASAP1 GAP inh -6, ARFGAP1 inhibitor 8 and PAFAH2 FP inh 1.
`CCCC(=O)Nc1nc(C)c(-c2csc(Nc3ccccc3C)n2)s1` gave PAFAH1B3 FP inh 1, pPAFAH inh 10, PAFAH1B2 inh -6, ASAP1 GAP inh 5, ARFGAP1 inhibitor 3 and PAFAH2 FP inh 6.
`O=c1c2ccccc2nc(/C=C/c2cccnc2)n1CCc1ccccc1` gave PAFAH1B3 FP inh -3, pPAFAH inh 19, PAFAH1B2 inh 3, ASAP1 GAP inh 3, ARFGAP1 inhibitor 15 and PAFAH2 FP inh 7.
Oc1cccc(O)c1O was read as pPAFAH inh 96*.
For CC1CC(C)CN(S(=O)(=O)c2ccc(C(=O)NNC(=O)c3ccccc3F)cc2)C1 (stereo unspecified) the results were PAFAH1B3 FP inh 3, pPAFAH inh 2, PAFAH1B2 inh 26*, ASAP1 GAP inh 5, ARFGAP1 inhibitor -14 and PAFAH2 FP inh 5.
Screening CCC(C(=O)NCc1ccccc1)n1c(C2CCN(C(C)=O)CC2)nc2ccccc21 (stereo unspecified) returned ASAP1 GAP inh -7 and ARFGAP1 inhibitor 7.
Cc1ccc(SCC(=O)OCn2nnc3ccccc3c2=O)cc1C was read as PAFAH1B3 FP inh 6, pPAFAH inh 30*, PAFAH1B2 inh 6, ASAP1 GAP inh 0, ARFGAP1 inhibitor 8 and PAFAH2 FP inh -8.
`CCCCSc1cc(=O)[nH]c(N)n1` gave PAFAH1B3 FP inh 5, pPAFAH inh 4, PAFAH1B2 inh 0, ASAP1 GAP inh 3, ARFGAP1 inhibitor 4 and PAFAH2 FP inh -5.
O=C(O)c1ccc(S(=O)(=O)N(Cc2ccc(F)cc2)C2CCCCC2)cc1 was read as PAFAH1B3 FP inh -2, pPAFAH inh 3, PAFAH1B2 inh 26*, ASAP1 GAP inh -11, ARFGAP1 inhibitor 2 and PAFAH2 FP inh 0.
CC(C)CC(=O)Nc1ccc(S(=O)(=O)N2CCCC2)cc1 was read as PAFAH1B3 FP inh 2, pPAFAH inh 5, PAFAH1B2 inh 6, ASAP1 GAP inh 6, ARFGAP1 inhibitor -12 and PAFAH2 FP inh -1.
`COc1ccc(-n2c(SC3CCOC3=O)nc3ccccc32)cc1` (stereo unspecified) gave PAFAH1B3 FP inh -2, pPAFAH inh 31*, PAFAH1B2 inh 4, ASAP1 GAP inh 6, ARFGAP1 inhibitor 14 and PAFAH2 FP inh -2.
`O=C(Nc1cc(S(=O)(=O)Nc2ccc(Cl)cc2)ccc1O)c1ccc(S(=O)(=O)N2CCCCCC2)cc1` gave PAFAH1B3 FP inh -5, pPAFAH inh 30*, PAFAH1B2 inh -6, ASAP1 GAP inh 2, ARFGAP1 inhibitor -1 and PAFAH2 FP inh -11.
Screening COc1cccc(CN2CCC2(C)C(=O)Nc2ccc3c(c2)CCN3C(C)=O)c1F (stereo unspecified) returned ASAP1 GAP inh -5 and ARFGAP1 inhibitor 5.
Screening CCCCCC#CCC#CCC#CCC#CCCCC(=O)O returned pPAFAH inh 61*.
